Laboratory results: ChEMBL document CHEMBL4706497, “The structure-based optimization of δ-sultone-fused pyrazoles as selective BuChE inhibitors” (Eur J Med Chem, 2020)
pIC50, pKi: −log10 of the molar value. The source made the active and inactive calls. The rule behind the calls is not given here.

Tests used:
[1] = Antioxidant activity assessed as free radical scavenging activity at 100 uM measured after 2 hrs under dark conditions by DPPH assay relative to control; format: functional
In short: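 Each compound at 100 μM mixed with DPPH (140 μM) and incubated 2 h in the dark at 37 °C. Absorbance read at 520 nm. Reduction percentage = (1 − A_C/A₀) × 100%, with A_C and A₀ the absorbance with and without compound. Ascorbic acid served as standard.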

Cholinesterase [2] = molecular target: T1, Cholinesterase (Equus caballus, UniProt P81908); test: Inhibition of equine serum BuChE using butyrylthiocholine iodide as substrate preincubated with enzyme for 20 mins followed by addition of substrate and measured after 20 mins by DTNB reagent based Ellman's method; format: cell-free
In short: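 Enzyme at 0.036 U/mL in 0.1 M phosphate buffer pH 8, preincubated with inhibitor 20 min at 37 °C. Then 0.5 mM butyrylthiocholine iodide and 0.35 mM DTNB added, and A410 read after 20 min. IC50 taken graphically from log concentration vs % inhibition curves. Mean ± SEM of at least three independent experiments.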

[3] = Octanol/Water partition coefficient, log P of the compound in PBS buffer at pH7.4 measured after 48 hrs by shake flask method; format: physicochemical; settings: pH 7.4
In short: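 Shake-flask partition between equal volumes of n-octanol and PBS pH 7.4, pre-saturated by sonication and standing 24 h. Compound added, vessel sealed and shaken at 37 °C for 48 h to equilibrate, then phases analysed by HPLC.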

[4] = molecular target: Acetylcholinesterase (AChE) (Electrophorus electricus, UniProt O42275); test: Inhibition of recombinant electric eel AChE using acetylthiocholine iodide as substrate at 20 uM preincubated with enzyme for 20 mins followed by addition of substrate and measured after 20 mins by DTNB reagent based Ellman's method; settings: probe acetylthiocholine iodide, time 40 min
In short: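 Enzyme at 0.036 U/mL in 0.1 M phosphate buffer pH 8, preincubated 20 min at 37 °C with compound at 20 μM. Then 0.35 mM acetylthiocholine iodide and 0.35 mM DTNB added, and A410 read after 20 min. Percent inhibition compared with a no-inhibitor control.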

L02 [5] = test: Cytotoxicity against human L02 cells assessed as reduction in cell viability at 10 to 25 uM measured after 24 hrs by MTT assay; format: cell-based; settings: l02, 24 h, dose 10-25 µM
In short: (§1)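 HepG2 and LO2 cells grown in DMEM with 10% FBS, penicillin/streptomycin, 37 °C, 5% CO2. Cells seeded at 1×10^4/well, cultured 24 h, then exposed 24 h to compound diluted in DMEM (range 1–50 μM). MTT 0.5 mg/mL added for 4 h, formazan dissolved in DMSO, OD read at 492 nm. Viability is given relative to medium-only blank (100%); three independent experiments.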

Cholinesterase [6] = molecular target: T1, Cholinesterase; test: Mixed inhibition of equine serum BChE using butyrylthiolcholine iodide as substrate by Lineweaver-Burk plot analysis; format: cell-free
In short: (§2)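 Run under the standard Ellman conditions (0.036 U/mL enzyme, pH 8, 37 °C). Six butyrylthiocholine concentrations (0.1–1 mM) crossed with inhibitor at 0, 0.02, 0.04 and 0.08 μM. Lineweaver-Burk plots and secondary plots used for mode of inhibition and Ki. Reversibility tested by varying enzyme at 0–0.72 U/mL at each inhibitor concentration.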

[7] = Neuroprotective activity against H2O2 induced cytotoxicity in […] cells assessed as cell viability at 25 uM preincubated for 3 hrs followed by addition of H2O2 measured after 24 hrs by MTT assay; format: functional; settings: PC-12, time 27 hrs, read-out: Activity
In short: (§3)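 PC12 cells seeded at 1×10^4/well and incubated overnight. Pretreated 3 h with compound (1–25 µM), then medium replaced with fresh medium containing compound plus 100 µM H2O2 for a further 24 h. Viability read by MTT (0.5 mg/mL, 4 h), formazan dissolved in DMSO, OD at 492 nm, corrected for blank.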

[8] = Neuroprotective activity against H2O2 induced cytotoxicity in […] cells assessed as cell viability at […] uM preincubated for 3 hrs followed by addition of H2O2 measured after 24 hrs by MTT assay; format: functional; settings: PC-12, time 27 hrs, read-out: Activity
L02 [9] = test: Cytotoxicity against human L02 cells assessed as reduction in cell viability at 50 uM measured after 24 hrs by MTT assay; format: cell-based; settings: l02, 24 h; in short: as §1
[10] = molecular target: Cholinesterase (Equus caballus) (UniProt P81908); test: Reversible inhibition of equine serum BChE using butyrylthiolcholine iodide as substrate at 0.02 to 0.08 uM by Lineweaver-Burk plot analysis; format: cell-free; settings: dose 0.02-0.08 µM; in short: as §2
HepG2 [11] = test: Cytotoxicity against human HepG2 cells assessed as reduction in cell viability at 10 to 25 uM measured after 24 hrs by MTT assay; format: cell-based; settings: hepg2, 24 h, dose 10-25 µM; in short: as §1
HepG2 [12] = test: Cytotoxicity against human HepG2 cells assessed as reduction in cell viability at 50 uM measured after 24 hrs by MTT assay; format: cell-based; settings: hepg2, 24 h; in short: as §1
[13] = Selectivity for equine serum BuChE over recombinant electric eel AChE
PC-12 = test: Neuroprotective activity against H2O2 induced cytotoxicity in […] cells assessed as cell viability preincubated for 3 hrs followed by addition of H2O2 measured after 24 hrs by MTT assay; format: functional, cell-based; settings: dose 6.25-25 µM, time 27.0 hrs; in short: as §3

T1 sequence (P81908 whole entry): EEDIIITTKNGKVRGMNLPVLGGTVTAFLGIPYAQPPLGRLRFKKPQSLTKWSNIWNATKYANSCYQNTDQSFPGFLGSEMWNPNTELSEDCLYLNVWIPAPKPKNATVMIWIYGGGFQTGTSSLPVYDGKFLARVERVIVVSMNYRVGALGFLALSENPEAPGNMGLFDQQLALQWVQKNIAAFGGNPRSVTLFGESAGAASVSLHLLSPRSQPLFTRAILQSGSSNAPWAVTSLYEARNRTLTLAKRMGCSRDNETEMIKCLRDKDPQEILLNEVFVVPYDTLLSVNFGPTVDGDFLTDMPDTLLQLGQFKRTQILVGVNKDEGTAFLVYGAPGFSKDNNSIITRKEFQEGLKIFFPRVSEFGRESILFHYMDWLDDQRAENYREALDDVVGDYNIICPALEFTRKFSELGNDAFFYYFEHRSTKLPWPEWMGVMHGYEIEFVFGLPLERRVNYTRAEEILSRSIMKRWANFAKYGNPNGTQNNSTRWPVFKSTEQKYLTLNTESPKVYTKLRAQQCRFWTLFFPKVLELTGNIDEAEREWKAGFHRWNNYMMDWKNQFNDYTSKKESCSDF
Acetylcholinesterase (AChE), sequence (O42275 whole entry): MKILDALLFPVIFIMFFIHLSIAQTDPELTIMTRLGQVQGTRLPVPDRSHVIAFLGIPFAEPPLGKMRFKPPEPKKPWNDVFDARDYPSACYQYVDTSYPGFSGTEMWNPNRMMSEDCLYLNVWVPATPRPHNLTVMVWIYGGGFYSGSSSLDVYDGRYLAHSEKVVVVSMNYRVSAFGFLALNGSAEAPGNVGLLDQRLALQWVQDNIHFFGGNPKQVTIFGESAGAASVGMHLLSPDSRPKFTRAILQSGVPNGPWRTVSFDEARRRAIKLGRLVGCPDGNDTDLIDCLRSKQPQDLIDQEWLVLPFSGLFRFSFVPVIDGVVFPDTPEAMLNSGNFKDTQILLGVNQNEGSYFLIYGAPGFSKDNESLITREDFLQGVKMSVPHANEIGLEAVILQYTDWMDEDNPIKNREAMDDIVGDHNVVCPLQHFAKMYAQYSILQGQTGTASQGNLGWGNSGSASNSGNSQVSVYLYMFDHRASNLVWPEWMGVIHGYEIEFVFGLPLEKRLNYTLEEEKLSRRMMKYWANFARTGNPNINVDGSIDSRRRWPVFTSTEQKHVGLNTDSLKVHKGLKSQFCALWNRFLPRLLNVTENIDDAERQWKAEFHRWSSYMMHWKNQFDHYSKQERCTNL
Cholinesterase (Equus caballus), sequence (P81908 whole entry): as the sequence (P81908 whole entry) above

SMILES | inhibition [1] [%] | pIC50 (Cholinesterase [2]) | other results
COCCN(Cc1ccc(Br)cc1)Cc1nn(-c2ccccc2F)c2c1CCS(=O)(=O)O2 | 4.8 | 6.82 | 
CCN(Cc1ccccc1)Cc1nn(-c2ccccc2Cl)c2c1CCS(=O)(=O)O2 |  | 7.30 | 
O=S1(=O)CCc2c(-c3ccc(F)cc3)nn(-c3ccccc3F)c2O1 |  | 6.80 | 
CN1CCN(Cc2nn(-c3ccccc3F)c3c2CCS(=O)(=O)O3)CC1 |  | 5.66 | 
O=S1(=O)CCc2c(CN3CCOCC3)nn(-c3ccccc3Cl)c2O1 |  | 6.39 | 
O=S1(=O)CCc2c(CN(CCO)Cc3ccc(Cl)cc3)nn(-c3ccccc3F)c2O1 | 10.2 | 7.05 | 
O=S1(=O)CCc2c(-c3ccc(Br)cc3)nn(-c3ccccc3F)c2O1 |  | 6.33 | 
CCN(Cc1ccccc1)Cc1nn(-c2ccccc2F)c2c1CCS(=O)(=O)O2 | 1.8 | 7.10 | logD at 48 h [3]: 2
Cc1nn(-c2ccccc2F)c2c1CCS(=O)(=O)O2 |  | 5.92 | 
O=S1(=O)CCc2c(CN(CCO)Cc3ccc(F)cc3)nn(-c3ccccc3F)c2O1 | 5.5 | 8.08 | logD at 48 h [3]: 2.42
O=S1(=O)CCc2c(CN3CCN(Cc4ccccc4)CC3)nn(-c3ccccc3Cl)c2O1 |  | 6.34 | 
CCN(Cc1ccc(Cl)cc1)Cc1nn(-c2ccccc2F)c2c1CCS(=O)(=O)O2 | 4.2 | 7.40 | 
Cc1ccc(CN(CCO)Cc2nn(-c3ccccc3F)c3c2CCS(=O)(=O)O3)cc1 | 5.2 | 6.77 | 
O=S1(=O)CCc2c(CCl)nn(-c3ccccc3F)c2O1 |  | 6.72 | 
COc1ccc(CN(CCO)Cc2nn(-c3ccccc3F)c3c2CCS(=O)(=O)O3)cc1OC | 5.5 | 6.25 | 
COCCN(Cc1ccc(Cl)cc1)Cc1nn(-c2ccccc2F)c2c1CCS(=O)(=O)O2 | 3.6 | 7.05 | 
COCCN(Cc1ccccc1)Cc1nn(-c2ccccc2F)c2c1CCS(=O)(=O)O2 | 2.3 | 6.62 | 
O=S1(=O)CCc2c(CN(CCO)Cc3ccccc3)nn(-c3ccccc3Cl)c2O1 |  | 7.40 | 
O=S1(=O)CCc2c(CN3CCN(Cc4ccccc4)CC3)nn(-c3ccccc3F)c2O1 |  | 6.17 | 
O=S1(=O)CCc2c(-c3ccc(Cl)cc3)nn(-c3ccccc3F)c2O1 |  | 6.70 | 
CCN(Cc1ccc(F)cc1)Cc1nn(-c2ccccc2F)c2c1CCS(=O)(=O)O2 | 0.6 | 7.15 | 
O=S1(=O)CCc2c(-c3ccccc3)nn(-c3ccccc3Cl)c2O1 |  | 6.77 | 
COc1ccc(-c2nn(-c3ccc(Cl)cc3)c3c2CCS(=O)(=O)O3)cc1 |  | 5.06 | 
O=S1(=O)CCc2c(C3CC3)nn(-c3cccc(F)c3)c2O1 |  | 6.43 | 

SMILES | inhibition [1] [%] | pIC50 (Cholinesterase [2]) | other results
O=S1(=O)CCc2c(C3CC3)nn(-c3cccc(Cl)c3)c2O1 |  | 6.15 | 
O=S1(=O)CCc2c(CN(CCO)Cc3cccc(F)c3)nn(-c3ccccc3F)c2O1 | 5 | 7.05 | 
O=S1(=O)CCc2c(CN(CCO)Cc3ccccc3)nn(-c3ccccc3F)c2O1 | 5.4 | 7.40 | logD at 48 h [3]: 2.05
CCN(Cc1ccc(Br)cc1)Cc1nn(-c2ccccc2F)c2c1CCS(=O)(=O)O2 | 12.9 | 7.15 | 
CN(Cc1ccccc1)Cc1nn(-c2ccccc2F)c2c1CCS(=O)(=O)O2 |  | 7.10 | logD at 48 h [3]: 1.78
CN(Cc1ccccc1)Cc1nn(-c2ccccc2Cl)c2c1CCS(=O)(=O)O2 |  | 7.15 | 
O=S1(=O)CCc2c(-c3ccc(F)cc3)nn(-c3ccccc3Cl)c2O1 |  | 6.89 | 
COc1ccc(CN(CCO)Cc2nn(-c3ccccc3F)c3c2CCS(=O)(=O)O3)cc1 | 3.2 | 6.59 | 
O=S1(=O)CCc2c(CN(CCO)Cc3cccc(Cl)c3)nn(-c3ccccc3F)c2O1 | 4.7 | 6.72 | 
CN(Cc1ccc(Br)cc1)Cc1nn(-c2ccccc2F)c2c1CCS(=O)(=O)O2 | 0.2 | 7.15 | inhibition at 20 min, 20 µM [4]: 33.6%
COCCN(Cc1ccc(F)cc1)Cc1nn(-c2ccccc2F)c2c1CCS(=O)(=O)O2 | 6.3 | 6.96 | 
O=S1(=O)CCc2c(-c3ccc(Cl)cc3)nn(-c3ccccc3Cl)c2O1 |  | 5.80 | 
O=S1(=O)CCc2c(-c3ccccc3)nn(-c3ccccc3F)c2O1 |  | 6.74 | 
O=S1(=O)CCc2c(C3CC3)nn(-c3ccccc3F)c2O1 |  | 6.85 | logD at 48 h [3]: 2.09
CN(Cc1ccc(F)cc1)Cc1nn(-c2ccccc2F)c2c1CCS(=O)(=O)O2 | 5.7 | 7.40 | 
O=S1(=O)CCc2c(CN(CCO)Cc3cccc(Br)c3)nn(-c3ccccc3F)c2O1 | 0.8 | 6.48 | 
O=S1(=O)CCc2c(CN(CCO)Cc3ccc(Cl)cc3Cl)nn(-c3ccccc3F)c2O1 | 1.8 | 7.05 | 
O=S1(=O)CCc2c(-c3ccc(Br)cc3)nn(-c3ccccc3Cl)c2O1 |  | 5.43 | 
O=S1(=O)CCc2c(C3CC3)nn(-c3ccccc3Cl)c2O1 |  | 6.74 | 
O=S1(=O)CCc2c(CN3CCOCC3)nn(-c3ccccc3F)c2O1 |  | 6.82 | 
O=S1(=O)CCc2c(CCl)nn(-c3ccccc3Cl)c2O1 |  | 6.70 | 
CN(Cc1ccc(Cl)cc1)Cc1nn(-c2ccccc2F)c2c1CCS(=O)(=O)O2 | 6.1 | 7.70 | 
O=S1(=O)CCc2c(CN(CCO)Cc3ccc(Br)cc3)nn(-c3ccccc3F)c2O1 | 22.2 | 8.11 | Activity (L02 [5]): Non-Toxic; pKi (Cholinesterase [6]): 7.62; viability at 25 µM [7]: 49.6%; viability at […] [8]: 40.9%; inhibition at 20 min, 20 µM [4]: 43.3%; Activity (L02 [9]): 95.3%; logD at 48 h [3]: 1.93; inhibition [10]: Active; Activity (HepG2 [11]): Non-Toxic; Activity (HepG2 [12]): 82.8%; Selectivity Index [13]: > 2000; Activity (PC-12): Dose-dependent effect
CN1CCN(Cc2nn(-c3ccccc3Cl)c3c2CCS(=O)(=O)O3)CC1 |  | 5.65 | 
